Assay: Toxicity liver stage against HepG2, at 10uM
Type: cell-based
Parameters: test concentration 10 uM, cell line HepG2-A16-CD81EGFP
Settings: human, HepG2-A16-CD81EGFP cells; read-out: INHIBITION
In short: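 Uninfected HepG2-A16-CD81EGFP cells, 3 × 10^3 per well, 1536-well, plated on prespotted compound at 10 μM final, parasite-free screening media added to match infected plates; puromycin 10 μM positive, DMSO 0.5% negative; run in parallel with 48 h PbLuc assay at 37 °C, 5% CO2; viability by CellTiter-Glo luminescence, normalized to controls.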

Row | Structure (SMILES) | cytotoxicity at 10 µM [%]
1 | CCN1CCC2(COCc3cnc(-c4cccnc4)nc32)C1 (stereo not given) | 4.04
2 | O=C(NCCCO)C1(N2CCCCC2)Cc2ccccc2C1 | -3.07
3 | CNC(=O)C1CN(C(=O)COc2ccccc2)Cc2cn(C)nc21 (stereo not given) | -10.4
4 | CCCS(=O)(=O)N1CCN(c2cc(-n3nc(C)cc3C)nc(C)n2)CC1 | -13.7
5 | O=C(c1cccc2cccnc12)N1CC[C@@]2(CCCO2)[C@@H](O)C1 | -23.8
6 | Cc1cc(OCCC(=O)NCc2ccc(F)cc2)nnc1C | 4.4
7 | CS(=O)(=O)c1cc(Cl)cnc1C1CCN(C(=O)C2CCOCC2)CC1 | 4.07
8 | O=C(CCc1cscn1)N1CCCC(c2ccn[nH]2)C1 (stereo not given) | -9.14
9 | COc1ccc(N2CCN(CC(O)c3cc(C)ccc3C)CC2)cc1 (stereo not given) | 7.25
10 | CCOc1ccc2nc(CN3CCC(CN)C3)ccc2c1 (stereo not given) | -7.41
11 | CC1(C)OCC(CNC(=O)c2cnn(-c3ccc(Cl)cc3)c2N)O1 (stereo not given) | 2.31
12 | CCn1c(C)nc2cc(NC(=O)CC3CCCCO3)ccc21 (stereo not given) | 5.36
13 | COc1cccn(CC(=O)N2CCC3(CCNCC3)C2)c1=O | -11.4
14 | COc1ccccc1-c1noc(CCC(=O)NC(C)Cn2cccn2)n1 (stereo not given) | 5.67
15 | CCCS(=O)(=O)c1ccc(N2CCC(Cc3ccccc3)CC2)nn1 | -7.91
16 | Oc1nc(N2CCOCC2)nc2c1CCN(Cc1cccnc1)CC2 | -3.71
17 | CCCN(C(=O)c1cnns1)C1CCCN(Cc2ccccc2)C1 (stereo not given) | -4.35
18 | CCC(CC)(CC)NC(=O)Nc1nnc(-c2ccccn2)s1 | -2.27
19 | CCC(c1ccc(F)cc1F)N1CCN(CCO)CC1 (stereo not given) | -4.34
20 | Cc1cccnc1NCCNc1cc(C(C)C)nc2ccnn12 | -5.29
21 | O=C(c1ccnnc1)N1CCC2(CCN(c3ccsc3)C2=O)C1 (stereo not given) | -139
22 | COc1cc(N2C[C@@H](C)[C@](O)(C3CC3)C2)ncn1 | -0.714

Row | Structure (SMILES) | cytotoxicity at 10 µM [%]
23 | CCC(CC)NC(=O)c1cccnc1N1CCCC1c1ccccn1 (stereo not given) | 10.3
24 | CCn1ccnc1CN1CCCN(C(=O)Cc2ccc(F)cc2)CC1 | -15.8
25 | Cn1cc(CN2CCCC(c3nccnc3-c3cccc(F)c3)C2)cn1 (stereo not given) | 0.954
26 | Cc1ccc(C)c(Oc2ccc(CNC(=O)C3CNC(=O)N3)cn2)c1 (stereo not given) | 0.577
27 | Cc1ccc([C@]2(O)CC[C@H]3CN(Cc4ccncc4)C[C@H]32)nc1 | -31.5
28 | Cc1ccc(-n2cccn2)cc1S(=O)(=O)N1C[C@H](C2CC2)[C@@H](N)C1 | 0.479
29 | Cc1ccc(C(=O)CN2C(=O)c3ccccc3CS2(=O)=O)c(C)c1 | 17.6
30 | Fc1ccc(CN2CCO[C@H]3[C@H](OCC4CCCC4)CC[C@@H]32)cc1 | 37.9
31 | CCCS(=O)(=O)N1C[C@@H]2C[C@H](C(=O)N3CCCC3)[C@H](C1)O2 | -6.28
32 | Cc1ccc(F)cc1S(=O)(=O)NCc1cccc(C(=O)N2CCCC2)c1 | -15.1
33 | Cc1cc(NCc2ccco2)nc2[nH]nc(N)c12 | -43.6
34 | O=C(NCc1ccoc1)Nc1cc(C(F)(F)F)c[nH]c1=O | -0.779
35 | CCOC(=O)N1CCN(C(=O)C2CC(=O)N(c3ccccc3Br)C2)CC1 (stereo not given) | -7.22
36 | Cc1ccc(-c2nnc(CCC(=O)NCc3cn(C)nc3C)o2)s1 | -1.31
37 | O=C(CCN1CCc2[nH]nc(C(F)(F)F)c2C1)Nc1ccccc1 | -1.2
38 | Cc1cnc(N2CCC3(C2)C(=O)N(C)CCN3Cc2cccnc2)nc1 (stereo not given) | -6.98
39 | Cc1ccsc1CN(C)CCc1scnc1C | -17.6
40 | O=C(Nc1ccccc1)N1CCn2c(nnc2C2CCNCC2)C1 | -3.84
41 | Cc1cc(F)ccc1N1CCCC(NC2CCSCC2)C1=O (stereo not given) | 1.07
42 | O=C(CCc1cc2n(n1)CCCN(C(=O)c1ccccn1)C2)NC1CC1 | -13.7
43 | COC1CCN(Cc2csc(C(C)C)n2)CC1 | 3.32
44 | Cc1ccccc1CN1C[C@H]2CC[C@@H](C1)N(CC1CCC1)C2=O | 4.86

Row | Structure (SMILES) | cytotoxicity at 10 µM [%]
45 | O=C(c1cscn1)N1CCC(O)(Cn2ccc3ccncc32)CC1 | -18.2
46 | CN(Cc1ccc(Cl)s1)C(=O)Cn1nc(-c2ccc(F)cc2)oc1=O | -20.4
47 | Cc1ccc(C(=O)NC2CCOc3ccccc32)cc1S(C)(=O)=O (stereo not given) | -3.83
48 | Cc1cc(C)n(CC2CN(Cc3nc(-c4ccco4)no3)CCO2)n1 (stereo not given) | -6.58
49 | Cc1ccnc(C(NC(=O)c2sc(C)nc2C)C2CC2)n1 (stereo not given) | -11
50 | CC[C@@H]1N(Cc2cc(OC)cc(OC)c2)CCC[C@]12CCC(=O)N2C | 11.8
51 | CCS(=O)(=O)N1CCc2ncnc(OC)c2CC1 | 6.93
52 | CC(CNC1CCN(Cc2ccncc2)CC1)c1ccc(F)cc1F (stereo not given) | -9.73
53 | CC(=O)N1CCOC[C@H](Oc2ccc(C(F)(F)F)cc2)C1 | 2.65
54 | Cc1cc(C(=O)N2CC[C@H](N3CCN(C)CC3)[C@H](CCCO)C2)n(C)n1 | -12.4
55 | COCCN(C(=O)c1ccccn1)c1nc2c(s1)CCc1c-2cnn1C | -13.8
56 | Cc1cc(CS(=O)(=O)NCC2CCCCC2)on1 | -18.7
57 | CC1(C)CNC(=O)CN(C(=O)Cc2ccccc2)C1 | -6.92
58 | Cn1c(CN2CCCc3cc(F)cc(F)c32)cc(=O)n(C)c1=O | 17.3
59 | CC(C)c1nc(NC(=O)CCCn2cccc2)n(C)n1 | -7.71
60 | CNC(=O)Cc1ccc(NC(=O)NCC(C)c2ncc(C)s2)cc1 (stereo not given) | -14.4
61 | CCN1CCC(CNC(=O)C(c2ccc(F)cc2)N(C)C)(N(C)C)CC1 (stereo not given) | -0.288
62 | O=C(CCc1ccncc1)Nc1ccc(OCC2CC2)cc1 | -2.56
63 | COCCCN1CC2(CCCCN2C(=O)C2CCCCC2)CC1=O (stereo not given) | 12.2
64 | CC1(C)CC(=O)c2cnc3nc(N4CCOCC4)nc(O)c3c2C1 | 1.21
65 | CCC(=O)N1CCC2(CC1)c1nc[nH]c1CCN2S(C)(=O)=O | -11.4
66 | COCC(=O)N1CCC2(CC1)COc1ccccc1S(=O)(=O)N(C)C2 | 9.7

Row | Structure (SMILES) | cytotoxicity at 10 µM [%]
67 | CCCn1ncc(C2CC(=O)NCc3nc4sc(C)cn4c32)c1C (stereo not given) | -10.8
68 | Cc1nn(C)c(C)c1C1COCCN1C(=O)Cc1cccc(F)c1 (stereo not given) | -11
69 | CCOc1ccc2c(c1)CN(Cc1nc3c(cnn3C)c(=O)[nH]1)CC2 | -0.373
70 | O=C1CN(Cc2cn(C3CCN(C4CSCCSC4)CC3)nn2)CCN1 | -48.8
71 | CN(Cc1ccco1)C(=O)Nc1ccc(=O)n(C)c1 | -43.1
72 | Cc1nnc2ccc(NCC3(N4CCCCC4)CCOCC3)nn12 | -3.59
73 | N#Cc1c(N)nc2c(c1-c1cnc(N3CCCC3)nc1)COCC2 | 10.5
74 | O=C(c1ccnnc1)N1CCN(Cc2cccnc2)c2ncccc2C1 | 0.121
75 | Cc1cnccc1NCCn1ccnc1C1CCOC1 (stereo not given) | 3.8
76 | Cc1cc(=O)n(CCNS(=O)(=O)c2ccccc2)cn1 | 3.33
77 | Cc1nocc1C(=O)N1CCc2c(CN(C)C(C)C)n[nH]c2C1 | -12.3
78 | CC(C)c1nc(CN2CCCCC2Cn2cncn2)cs1 (stereo not given) | -5.06
79 | Cn1c(CN2CCCCC2)nnc1C1CCN(c2nccc(N)n2)CC1 | -7.98
80 | Cn1cnc2c1C(COCC1CC1)CN(C(=O)c1cccs1)C2 (stereo not given) | 7.63
81 | CC(C)CN1C(=O)CC(N2CCN(c3ccc(F)cc3)CC2)C1=O (stereo not given) | 6.56
82 | CN(C)CCN1CCCC12CCN(C(=O)c1ccco1)CC2 | 1.49
83 | CNCc1cn(C2CCN(C(=O)NCc3ccco3)CC2)nn1 | 1.11
84 | Cc1nc(CN2CCCC(N(C)CCc3cccs3)C2)no1 (stereo not given) | -21.8
85 | CN1CCc2[nH]cnc2C12CCN(C(=O)c1noc3c1CCCC3)CC2 | 8.71
86 | O=c1n(CC2CCCO2)nc(CC2CCNCC2)n1-c1ccccc1 (stereo not given) | -3.49
87 | Cc1cc(N2CCOC(C(F)(F)F)C2)nc(-c2ccccc2O)n1 (stereo not given) | -0.238
88 | COCC(=O)N1CCCCC1c1nccc(C)n1 (stereo not given) | -14.6

Row | Structure (SMILES) | cytotoxicity at 10 µM [%]
89 | CCOCCN1CCN(c2ncccc2C#N)CC1CC (stereo not given) | 5.94
90 | Cc1nc(CN2CCCC(N(C)Cc3nccn3C)C2)no1 (stereo not given) | -16.8
91 | O=C(NCc1nncn1C1CC1)c1ccccc1Oc1cccnc1 | -4.97
92 | CCC1CCCCCN1C(=O)c1coc(S(=O)(=O)N(C)C)c1 (stereo not given) | 1.66
93 | CC(C)(C)OC(=O)NC1CCC(NC(=O)c2ccc[nH]2)CC1 (stereo not given) | -17.1
94 | Cc1nocc1C(=O)N1CCOC2(COCCN(C(C)C)C2)C1 (stereo not given) | 10
95 | CSc1ccc(C(C(=O)O)N2CCC(C(=O)N3CCCC3)CC2)cc1 (stereo not given) | -3.45
96 | O=C(Nc1ccc(F)cc1)N1C[C@@H]2C[C@H](C(=O)N3CCOCC3)[C@H](C1)O2 | 3.41
97 | Cn1cc(CN2CCC3(CC(=O)N(c4ccc5c(c4)OCO5)C3)C2)cn1 (stereo not given) | -4.97
98 | C/C=C(\C)CN1C[C@H](c2cccc(OC)c2)[C@@H](N)C1 | 3.49
99 | CCN(CC1CN(Cc2cccnc2)CCO1)c1cccnn1 (stereo not given) | -14
100 | CCN1CCC(NC(=O)CN2CCCC2Cn2cncn2)CC1 (stereo not given) | 6.54
101 | CCN1C(=O)CCCC12CCCN(C(=O)c1sccc1C)C2 (stereo not given) | 3.73
102 | COc1ccccc1C(=O)NS(=O)(=O)c1cncc(Br)c1 | -6.05
103 | NC(=O)c1nc2c(s1)CCN(C(=O)Nc1cccc(Cl)c1)CC2 | 6.64
104 | CCCn1ncc(C(=O)N(Cc2cccnc2)C[C@@H]2CCC(=O)N2)c1C | 7.69
105 | c1ccc(CCN2CCCC2c2ccnc(Nc3ncccn3)n2)cc1 (stereo not given) | 2.14
106 | CCN1C(=O)CC[C@@H]2[C@H]1CCN2C(=O)Cc1cccc(OC)c1 | 0.657
107 | Cc1nc[nH]c1CN1CCN(C2CCOCC2)CC(C(N)=O)C1 (stereo not given) | -19.5
108 | COCc1ccc(C(=O)NCCCNc2ccc(C(F)(F)F)cn2)cc1 | 2.13
109 | COc1ccc(C(C)C)cc1C1CC(=O)NCc2nc(N(C)C)sc21 (stereo not given) | -1.22
110 | CCCS(=O)(=O)N1CCC(Oc2ccc(C#N)cc2)CC1 | 3.82
